# The source made the active and inactive calls. The rule behind the calls is not given here.
# What was measured:
# Staphylococcus aureus [1] = test: Antibacterial activity against Staphylococcus aureus ATCC 25923 assessed as reduction in bacterial growth at MIC concentration measured after 24 hrs by time-kill kinetic analysis; assay type: functional, organism-based
# How it was run: (§1)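 Samples (5 µL) taken at 0, 1, 2, 4, 6, 12, 18 and 24 h, tenfold diluted in 0.85% NaCl, and plated on TSA overnight at 37 °C for CFU counts. Two independent duplicates.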
# Staphylococcus aureus [2] = test: Antibacterial activity against methicillin resistant Staphylococcus aureus BAA 2313 assessed as inhibition of bacterial growth incubated for 24 hrs by absorbance based microplate reader analysis; assay type: functional
# How it was run: (§2)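 Broth microdilution. A single colony was grown 24 h in its recommended broth, then diluted 1:10 000 in the same medium. Peptide serial dilutions were added from DMSO stock at 4 µL per 196 µL inoculated medium. Plates were incubated aerobically or anaerobically as each pathogen requires, at 37 °C for 24 h, and OD600 was read. Duplicate wells; assay repeated five times independently.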
# Enterococcus faecium [3] = test: Antibacterial activity against vancomycin resistant Enterococcus faecium BAA 2317 assessed as inhibition of bacterial growth incubated for 24 hrs by absorbance based microplate reader analysis; assay type: functional
# How it was run: as §2, with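 “read. MIC was the lowest concentration giving 100% growth inhibition.” for “read.”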
# Staphylococcus aureus [4] = test: Antibacterial activity against Staphylococcus aureus ATCC 25923 assessed as reduction in colony forming units at MIC concentration measured after 2 hrs by time-kill kinetic analysis; assay type: functional; how it was run: as §1
# Staphylococcus aureus [5] = test: Antibacterial activity against Staphylococcus aureus ATCC 25923 assessed as reduction in surviving bacteria at MIC concentration measured after 12 hrs by time-kill kinetic analysis; assay type: functional; how it was run: as §1
# Staphylococcus aureus [6] = test: Antibacterial activity against Staphylococcus aureus ATCC 25923 assessed as inhibition of bacterial growth incubated for 24 hrs by absorbance based microplate reader analysis; assay type: functional; conditions: read-out: MIC100; how it was run: as §2
# Staphylococcus aureus [7] = test: Bactericidal activity against Staphylococcus aureus ATCC 25923 assessed as inhibition of bacterial growth at MIC concentration incubated for 48 hrs by broth microdilution assay; assay type: functional, organism-based
# How it was run: (§3)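 From broth-microdilution wells showing no growth, 10 µL was spotted onto agar and incubated 48 h at 37 °C. Plates were inspected for colonies. Fidaxomicin at 1 µM served as control.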
# Salmonella enterica [8] = test: Bactericidal activity against Salmonella enterica ATCC 13314 assessed as inhibition of bacterial growth at MIC concentration incubated for 48 hrs by broth microdilution assay; assay type: functional, organism-based; how it was run: as §3
# Listeria monocytogenes [9] = test: Bactericidal activity against Listeria monocytogenes ATCC 15313 assessed as inhibition of bacterial growth at MIC concentration incubated for 48 hrs by broth microdilution assay; assay type: functional, organism-based; how it was run: as §3
# Pseudomonas aeruginosa [10] = test: Bactericidal activity against Pseudomonas aeruginosa BAA 1744 assessed as inhibition of bacterial growth at MIC concentration incubated for 48 hrs by broth microdilution assay; assay type: functional, organism-based; how it was run: as §3
# Escherichia coli [11] = test: Bactericidal activity against Escherichia coli ATCC 33694 assessed as inhibition of bacterial growth at MIC concentration incubated for 48 hrs by broth microdilution assay; assay type: functional, organism-based; how it was run: as §3
# Enterococcus faecium [12] = test: Bactericidal activity against vancomycin resistant Enterococcus faecium BAA 2317 assessed as inhibition of bacterial growth at MIC concentration incubated for 48 hrs by broth microdilution assay; assay type: functional, organism-based
# How it was run: (§4)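 Plates were incubated 48 h at 37 °C and examined for colonies. A fidaxomicin-treated culture at 1 µM served as the control.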
# Escherichia coli [13] = test: Antibacterial activity against Escherichia coli ATCC 33694 assessed as inhibition of bacterial growth incubated for 24 hrs by absorbance based microplate reader analysis; assay type: functional; conditions: read-out: MIC100
# How it was run: (§5)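 Broth microdilution. An overnight single-colony culture in recommended broth was diluted 1:10 000, and peptide serial dilutions in DMSO were added (4 µL into 196 µL). Plates incubated 24 h at 37 °C, aerobic or anaerobic as required, then OD600 read. Inhibition was calculated against pathogen-only and blank wells.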
# Staphylococcus aureus [14] = test: Bactericidal activity against methicillin resistant Staphylococcus aureus BAA 2313 assessed as inhibition of bacterial growth at MIC concentration incubated for 48 hrs by broth microdilution assay; assay type: functional, organism-based; how it was run: as §4
# Caco-2 [15] = test: Anti-inflammatory activity in human Caco-2 cells infected with Clostridium difficile ATCC 43602 assessed as reduction in IL-1beta level at MIC concentration by ELISA relative to control; assay type: functional; design: scale not given: the % may be the effect or the level left
# How it was run: (§6)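 Caco-2 cells grown in DMEM + 10% FBS, 37 °C, 5% CO2, to 90% confluence, then seeded 30 000 cells/well and held 24 h. C. difficile was grown overnight anaerobically in meat broth, washed in PBS, and 1 µL of 0.5 OD600 culture added per 300 µL medium. […] Cytokine in supernatant measured by ELISA; three independent replicates.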
# Listeria monocytogenes [16] = test: Antibacterial activity against Listeria monocytogenes ATCC 15313 assessed as inhibition of bacterial growth incubated for 24 hrs by absorbance based microplate reader analysis; assay type: functional; conditions: read-out: MIC100; how it was run: as §2
# Pseudomonas aeruginosa [17] = test: Antibacterial activity against Pseudomonas aeruginosa BAA 1744 assessed as inhibition of bacterial growth incubated for 24 hrs by absorbance based microplate reader analysis; assay type: functional; how it was run: as §5
# Salmonella enterica [18] = test: Antibacterial activity against Salmonella enterica ATCC 13314 assessed as inhibition of bacterial growth incubated for 24 hrs by absorbance based microplate reader analysis; assay type: functional; how it was run: as §5
# Clostridioides difficile = test: Bactericidal activity against Clostridium difficile ATCC 43602 assessed as inhibition of bacterial growth at MIC concentration incubated for 48 hrs by broth microdilution assay; assay type: functional, organism-based; how it was run: as §3
# Caco-2 [19] = test: Anti-inflammatory activity in human Caco-2 cells infected with Clostridium difficile ATCC 43602 assessed as reduction in IL-8 level at MIC concentration by ELISA relative to control; assay type: functional; design: scale not given: the % may be the effect or the level left; how it was run: as §6
# [20] = Retention time of compound by RP-HPLC analysis; assay type: physicochemical
# How it was run: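 Analytical reversed-phase HPLC.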
Molecule,Activity (Staphylococcus aureus [1]),Activity (Staphylococcus aureus [4]),Activity (Staphylococcus aureus [5]),Activity (Staphylococcus aureus [7]),Activity (Salmonella enterica [8]),Activity (Listeria monocytogenes [9]),Activity (Pseudomonas aeruginosa [10]),Activity (Escherichia coli [11]),Activity (Enterococcus faecium [12]),Activity (Staphylococcus aureus [14]),Activity (Salmonella enterica [18]),Activity (Clostridioides difficile),also measured
CC1(C)S[C@@H]2[C@H](NC(=O)[C@H](N)c3ccc(O)cc3)C(=O)N2[C@H]1C(=O)O [AMOXICILLIN],Active,4 log10CFU/ml,5 log10CFU/ml,,,,,,,,,,MIC (Staphylococcus aureus [2]; read-out: MIC100): 35 µM; MIC (Enterococcus faecium [3]; read-out: MIC100): 35 µM; MIC (Staphylococcus aureus [6]): 5 µM
CC[C@H](C)[C@H](NC(=O)CNC(=O)CNC(=O)[C@H](CO)NC(=O)[C@@H](NC(=O)[C@H](CCCCN)NC(=O)[C@H](CO)NC(=O)[C@H](CC(C)C)NC(=O)[C@H](CCC(=O)O)NC(=O)[C@@H](NC(=O)[C@H](CCC(=O)O)NC(=O)[C@H](CC(N)=O)NC(=O)[C@H](CC(C)C)NC(=O)[C@H](CCCCN)NC(=O)[C@H](CC(N)=O)NC(=O)[C@@H](N)CCSC)C(C)C)[C@@H](C)CC)C(=O)NCC(=O)N1CCC[C@H]1C(=O)N[C@@H](CC(C)C)C(=O)N[C@H](C(=O)N[C@H](C(=O)N1CCC[C@H]1C(=O)N[C@H](C(=O)N[C@@H](C)C(=O)N[C@@H](C)C(=O)N[C@H](C(=O)N[C@@H](CC(C)C)C(=O)NCC(=O)N[C@@H](Cc1ccccc1)C(=O)N[C@@H](CC(C)C)C(=O)N[C@@H](C)C(=O)N[C@H](C(=O)N[C@@H](CC(=O)O)C(=O)N[C@@H](C)C(=O)N[C@@H](Cc1c[nH]c2ccccc12)C(=O)N[C@@H](CC(N)=O)C(=O)N[C@@H](Cc1cnc[nH]1)C(=O)N[C@@H](C)C(=O)N[C@@H](CC(=O)O)C(=O)N[C@@H](CCC(=O)O)C(=O)N[C@@H](CC(C)C)C(=O)N[C@H](C(=O)N[C@@H](C)C(=O)NCC(=O)N[C@H](C(=O)N[C@@H](CCCCN)C(=O)N[C@@H](CCC(N)=O)C(=O)NCC(=O)N[C@@H](Cc1c[nH]c2ccccc12)C(=O)N[C@@H](CCC(=O)O)C(=O)N[C@@H](CCCNC(=N)N)C(=O)N[C@@H](CO)C(=O)O)C(C)C)C(C)C)[C@H](C)O)[C@@H](C)CC)C(C)C)[C@@H](C)CC)C(C)C,Active,2 log10CFU/ml,5 log10CFU/ml,Active,Active,Active,Active,Active,Active,Active,inactive,Active,MIC (Escherichia coli [13]): 7.5 µM; Activity (Caco-2 [15]): 91%; MIC (Listeria monocytogenes [16]): 1.2 µM; Activity (Pseudomonas aeruginosa [17]): inactive
H-SGGIGPLVIP-NH2,,,,Active,Active,Active,Active,Active,Active,Active,inactive,Active,Activity (Caco-2 [19]): 6%; Retention_time [20]: 13.82 min; Activity (Staphylococcus aureus [2]): inactive; Activity (Enterococcus faecium [3]): inactive
